Calls of active or inactive are those of the source. No cut-off for these calls is given here.
How the values were obtained:
[1] = Antitumor activity against human NCI60 cells after 48 hrs by SRB assay; type: functional; settings: NCI60, 48 h; for TGI: read-out: pTGI (converted)
Method in brief: (§1)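 Run at NCI in the 60-line human tumour panel. Five concentrations at 10-fold dilutions starting from 10^-4 M, with continuous exposure for 48 h. Growth was read by sulforhodamine B protein staining. GI50 (+50% growth), TGI (0% growth) and LC50 were interpolated from the curves, and MG-MID is the arithmetic mean across all tested lines.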

Tru-Pr1 = test: Effect on cell cycle in human […] cells at 10 uM after 48 hrs by FACS analysis; type: functional, cell-based
Method in brief: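 TSU-Pr1 prostate carcinoma cells (5×10^5) in exponential growth were treated for 48 h. They were then centrifuged, fixed in ice-cold 70% ethanol, treated with lysis buffer containing RNase, and stained with propidium iodide. DNA content and cell-cycle phases were read by flow cytometry.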

[2] = Antitumor activity against human MCF7/ADR-RES cells after 48 hrs by SRB assay; type: functional; settings: NCI/ADR-RES; method in brief: as §1
KM12 = test: Antitumor activity against human KM12 cells after 48 hrs by SRB assay; type: functional; settings: KM12, 48 h; method in brief: as §1
Malme-3M = test: Antitumor activity against human MALME3M cells after 48 hrs by SRB assay; type: functional; method in brief: as §1
HCT-116 = test: Antitumor activity against human HCT116 cells after 48 hrs by SRB assay; type: functional; settings: HCT-116, 48 h; method in brief: as §1
[3] = Antitumor activity against human HL60(TB) cells after 48 hrs by SRB assay; type: functional, HL-60(TB); settings: HL-60, 48 h
Method in brief: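 NCI 60-cell-line primary screen: five concentrations at 10-fold dilutions starting from 10^-4 M. Cells exposed to drug continuously for 48 h. Growth estimated by sulforhodamine B protein assay. GI50 is the interpolated molar concentration giving +50% growth, TGI the concentration giving 0% growth, and LC50 the concentration giving 50% net cell death.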

SR = test: Antitumor activity against human SR cells after 48 hrs by SRB assay; type: functional; method in brief: as §1
T47D = test: Antitumor activity against human T47D cells after 48 hrs by SRB assay; type: functional; method in brief: as §1
MCF7 = test: Antitumor activity against human MCF7 cells after 48 hrs by SRB assay; type: functional; settings: MCF7, 48 h; method in brief: as §1
MDA-MB-435 = test: Antitumor activity against human MDA-MB-435 cells after 48 hrs by SRB assay; type: functional; settings: MDA-MB-435, 48 h; method in brief: as §1
MDA-N = test: Antitumor activity against human MDA-N cells after 48 hrs by SRB assay; type: functional; method in brief: as §1
LOX IMVI = test: Antitumor activity against human LOXIMVI cells after 48 hrs by SRB assay; type: functional; method in brief: as §1
MDA-MB-231 = test: Antitumor activity against human MDA-MB-231 cells after 48 hrs by SRB assay; type: functional; settings: MDA-MB-231, 48 h; method in brief: as §1
HT-29 = test: Antitumor activity against human HT29 cells after 48 hrs by SRB assay; type: functional; settings: HT-29, 48 h; method in brief: as §1
K562 = test: Antitumor activity against human K562 cells after 48 hrs by SRB assay; type: functional; settings: K562, 48 h; method in brief: as §1
SW-620 = test: Antitumor activity against human SW620 cells after 48 hrs by SRB assay; type: functional; settings: SW-620, 48 h; method in brief: as §1
SK-MEL-2 = test: Antitumor activity against human SK-MEL-2 cells after 48 hrs by SRB assay; type: functional; settings: SK-MEL-2, 48 h; method in brief: as §1
UACC-257 = test: Antitumor activity against human UACC257 cells after 48 hrs by SRB assay; type: functional; settings: UACC-257, 48 h; method in brief: as §1
UACC-62 = test: Antitumor activity against human UACC62 cells after 48 hrs by SRB assay; type: functional; settings: UACC-62, 48 h; method in brief: as §1
M14 = test: Antitumor activity against human M14 cells after 48 hrs by SRB assay; type: functional; settings: M14, 48 h; method in brief: as §1
Hs-578T = test: Antitumor activity against human HS578T cells after 48 hrs by SRB assay; type: functional; method in brief: as §1
COLO 205 = test: Antitumor activity against human COLO205 cells after 48 hrs by SRB assay; type: functional; settings: COLO 205, 48 h; method in brief: as §1
SK-MEL-28 = test: Antitumor activity against human SK-MEL-28 cells after 48 hrs by SRB assay; type: functional; settings: SK-MEL-28, 48 h; method in brief: as §1
MOLT-4 = test: Antitumor activity against human MOLT4 cells after 48 hrs by SRB assay; type: functional; settings: MOLT-4, 48 h; method in brief: as §1
RPMI-8226 = test: Antitumor activity against human RPMI8226 cells after 48 hrs by SRB assay; type: functional; settings: RPMI-8226, 48 h; method in brief: as §1
SK-MEL-5 = test: Antitumor activity against human SK-MEL-5 cells after 48 hrs by SRB assay; type: functional; settings: SK-MEL-5, 48 h; method in brief: as §1

c1ccc2cc(CN3CCC(C4CCN(Cc5ccc6ccccc6c5)CC4)CC3)ccc2c1
GI50 [1]: 2880 nM
LC50 [1]: 25100 nM
TGI [1]: 8320 nM

COc1ccc2cc(CNCCCCCCNCc3ccc4cc(OC)ccc4c3)ccc2c1
GI50 [1]: 603 nM
LC50 [1]: 4070 nM
TGI [1]: 1740 nM

c1ccc2c(CNCCCCCCNCc3cccc4ccccc34)cccc2c1
GI50 [1]: 5370 nM
LC50 [1]: 29500 nM
TGI [1]: 12300 nM

c1ccc2c(CN3CCC(C4CCN(Cc5cccc6ccccc56)CC4)CC3)cccc2c1
GI50 [1]: 1950 nM
LC50 [1]: 9550 nM
TGI [1]: 4270 nM

O=C1c2c(O)ccc(O)c2C(=O)c2c(NCCNCCO)ccc(NCCNCCO)c21 [MITOXANTRONE]
GI50 [1]: 47.9 nM
TGI [1]: 692 nM

COc1cc(NS(C)(=O)=O)ccc1Nc1c2ccccc2nc2ccccc12 [AMSACRINE]
GI50 [1]: 229 nM
TGI [1]: 3390 nM

c1ccc2c(CNCCCCCCCCNCc3cccc4ccccc34)cccc2c1
GI50 [1]: 2400 nM
TGI [1]: 5250 nM

COc1ccc2cc(CN3CCC(C4CCN(Cc5ccc6cc(OC)ccc6c5)CC4)CC3)ccc2c1
Activity (Tru-Pr1): inactive
GI50 [2]: 13200 nM
GI50 (KM12): 3240 nM
GI50 (Malme-3M): 2290 nM
GI50 (HCT-116): 3470 nM
GI50 [3]: 2630 nM
GI50 (SR): 1230 nM
GI50 (T47D): 1780 nM
GI50 (MCF7): 5250 nM
GI50 (MDA-MB-435): 1910 nM
GI50 (MDA-N): 1700 nM
GI50 (LOX IMVI): 2820 nM
GI50 (MDA-MB-231): 3310 nM
GI50 (HT-29): 3390 nM
GI50 (K562): 501 nM
GI50 (SW-620): 3160 nM
GI50 (SK-MEL-2): 6460 nM
GI50 (UACC-257): 2040 nM
GI50 (UACC-62): 1910 nM
GI50 [1]: 2950 nM
TGI [1]: 9770 nM
GI50 (M14): 2450 nM
GI50 (Hs-578T): 10700 nM
GI50 (COLO 205): 1620 nM
GI50 (SK-MEL-28): 2630 nM
GI50 (MOLT-4): 2190 nM
GI50 (RPMI-8226): 1740 nM
GI50 (SK-MEL-5): 1480 nM

COc1ccc2cc(CNCCOCCOCCNCc3ccc4cc(OC)ccc4c3)ccc2c1
GI50 [1]: 724 nM
LC50 [1]: 5250 nM
TGI [1]: 1910 nM

c1ccc2c(CNCCCCCCCCCCCCNCc3cccc4ccccc34)cccc2c1
GI50 [1]: 2190 nM
TGI [1]: 4370 nM

COc1ccc2cc(CNCCCN3CCN(CCCNCc4ccc5cc(OC)ccc5c4)CC3)ccc2c1
GI50 [1]: 1100 nM
LC50 [1]: 5620 nM
TGI [1]: 2450 nM

COc1ccc2cc(CNCCCCCCCCNCc3ccc4cc(OC)ccc4c3)ccc2c1
GI50 [1]: 1150 nM
LC50 [1]: 6310 nM
TGI [1]: 2400 nM

c1ccc2c(CNCCCN3CCN(CCCNCc4cccc5ccccc45)CC3)cccc2c1
GI50 [1]: 6610 nM
LC50 [1]: 43700 nM
TGI [1]: 19500 nM

c1ccc2cc(CNCCOCCOCCNCc3ccc4ccccc4c3)ccc2c1
GI50 [1]: 1700 nM
LC50 [1]: 10000 nM
TGI [1]: 3720 nM

COc1ccc2cc(CNCCCCCCCCCCCCNCc3ccc4cc(OC)ccc4c3)ccc2c1
GI50 [1]: 15500 nM
LC50 [1]: 55000 nM
TGI [1]: 29500 nM

Source: ChEMBL document CHEMBL1140056, “Design, synthesis, and antitumor activity of new bis-aminomethylnaphthalenes” (2008)
